The test system of test [1] is histone H3 (Lys9/14) acetylation in HCT116 cells. Kind of test: Immunoblot analysis of histone hyperacetylation. It counts as cell-based. The note with it: HCT116, 8 h post-treatment. An outline of the steps:
(§1)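 Cells grown in DMEM with 10% FBS at 37 °C, 5% CO2; 4 × 10^5 cells seeded and incubated overnight. Treated 8 h with test compound at 0–10 μM final or 1% EtOH vehicle. Whole-cell lysates normalised by BCA; equal protein run on SDS-PAGE, transferred to PVDF, probed with anti-acetyl histone H3 antibody and β-actin, chemiluminescent detection.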
A general note: Immunoblotting shows a protein as a band on a membrane.

The subject of test [2] is histone H3 (Lys9/14) acetylation in MDA-MB-231 cells. Kind of test: Immunoblot analysis of histone hyperacetylation. The format is cell-based. The note with it: MDA-MB-231, 8 h post-treatment. A digest of the protocol: as §1
The target in a further test is T1, HDAC6 (Homo sapiens, UniProt Q9UBN7).
T1 sequence (Q9UBN7 1-1215): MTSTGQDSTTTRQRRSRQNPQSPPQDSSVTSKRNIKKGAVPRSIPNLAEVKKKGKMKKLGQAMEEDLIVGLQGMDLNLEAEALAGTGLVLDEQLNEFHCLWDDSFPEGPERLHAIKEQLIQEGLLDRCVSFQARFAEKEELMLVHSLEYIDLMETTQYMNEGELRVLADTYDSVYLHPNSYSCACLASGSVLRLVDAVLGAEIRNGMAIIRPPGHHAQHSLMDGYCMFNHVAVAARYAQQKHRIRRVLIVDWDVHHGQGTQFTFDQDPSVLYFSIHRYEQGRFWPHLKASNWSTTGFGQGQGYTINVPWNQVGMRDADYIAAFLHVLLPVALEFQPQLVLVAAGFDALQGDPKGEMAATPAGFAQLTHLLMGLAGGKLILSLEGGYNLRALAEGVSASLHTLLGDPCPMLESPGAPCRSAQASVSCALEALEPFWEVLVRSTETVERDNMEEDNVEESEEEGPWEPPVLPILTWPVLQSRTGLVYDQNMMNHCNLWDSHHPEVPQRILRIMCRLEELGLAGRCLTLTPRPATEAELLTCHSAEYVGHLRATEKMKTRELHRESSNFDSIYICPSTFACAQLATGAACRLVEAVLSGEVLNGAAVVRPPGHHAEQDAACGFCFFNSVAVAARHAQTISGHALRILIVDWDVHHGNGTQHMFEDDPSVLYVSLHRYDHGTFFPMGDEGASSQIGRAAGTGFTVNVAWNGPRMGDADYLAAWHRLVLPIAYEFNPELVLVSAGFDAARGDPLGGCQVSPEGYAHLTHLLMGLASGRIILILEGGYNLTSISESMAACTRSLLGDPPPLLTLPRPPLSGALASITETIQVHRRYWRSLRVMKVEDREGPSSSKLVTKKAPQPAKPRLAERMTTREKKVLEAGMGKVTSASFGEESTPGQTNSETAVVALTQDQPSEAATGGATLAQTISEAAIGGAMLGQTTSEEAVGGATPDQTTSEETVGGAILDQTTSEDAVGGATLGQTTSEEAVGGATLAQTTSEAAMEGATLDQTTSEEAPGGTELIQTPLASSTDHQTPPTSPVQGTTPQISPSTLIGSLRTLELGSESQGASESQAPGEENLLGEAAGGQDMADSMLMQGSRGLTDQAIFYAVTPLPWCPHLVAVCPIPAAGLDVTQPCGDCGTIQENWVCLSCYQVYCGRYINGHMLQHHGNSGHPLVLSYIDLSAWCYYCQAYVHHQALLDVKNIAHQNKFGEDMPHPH
The note with it: relative to the strongly inhibited isoforms; ref [5]–[6], [6c]; cited from earlier work.

The target in another test is T2, HDAC8 (Homo sapiens, UniProt Q9BY41).
T2 sequence (Q9BY41 1-377): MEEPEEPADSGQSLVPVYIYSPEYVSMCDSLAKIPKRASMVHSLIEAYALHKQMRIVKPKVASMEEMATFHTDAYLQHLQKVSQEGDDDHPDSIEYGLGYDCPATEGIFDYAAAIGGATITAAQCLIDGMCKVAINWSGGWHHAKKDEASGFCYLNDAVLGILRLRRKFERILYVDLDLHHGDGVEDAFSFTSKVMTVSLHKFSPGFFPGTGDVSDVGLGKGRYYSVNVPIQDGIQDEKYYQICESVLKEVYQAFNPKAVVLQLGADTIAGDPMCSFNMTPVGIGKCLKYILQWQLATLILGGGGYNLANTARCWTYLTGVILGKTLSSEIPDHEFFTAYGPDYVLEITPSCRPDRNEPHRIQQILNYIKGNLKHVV
Particulars: compared with HDACs 1–3; ref [5]–[6], [6c]; cited from earlier work.

In the next test the target is T3, HDAC10 (Homo sapiens, UniProt Q969S8).
T3 sequence (Q969S8 1-669): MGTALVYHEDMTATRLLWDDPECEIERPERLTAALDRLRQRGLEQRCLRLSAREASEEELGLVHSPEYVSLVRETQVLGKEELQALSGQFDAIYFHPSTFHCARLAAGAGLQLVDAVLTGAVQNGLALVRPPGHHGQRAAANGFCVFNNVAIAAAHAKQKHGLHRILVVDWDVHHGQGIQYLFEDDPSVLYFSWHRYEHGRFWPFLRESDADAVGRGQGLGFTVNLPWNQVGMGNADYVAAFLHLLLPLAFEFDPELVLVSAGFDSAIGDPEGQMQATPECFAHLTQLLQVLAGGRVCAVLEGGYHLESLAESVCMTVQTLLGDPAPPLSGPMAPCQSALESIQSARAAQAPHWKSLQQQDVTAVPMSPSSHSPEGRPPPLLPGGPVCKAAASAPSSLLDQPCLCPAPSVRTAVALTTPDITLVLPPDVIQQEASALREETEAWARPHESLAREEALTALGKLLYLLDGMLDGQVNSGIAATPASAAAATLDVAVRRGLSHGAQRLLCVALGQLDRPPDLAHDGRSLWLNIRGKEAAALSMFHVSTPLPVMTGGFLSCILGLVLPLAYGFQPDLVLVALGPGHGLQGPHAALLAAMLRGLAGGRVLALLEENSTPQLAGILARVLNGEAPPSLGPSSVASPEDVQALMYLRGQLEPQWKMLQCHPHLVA
Particulars: among class II isoforms; ref [5]–[6], [6c]; cited from earlier work.

Another test deals with HDAC11. The note with it: ref [5]–[6], [6c]; cited from earlier work.
The next test concerns the target HDAC isoform 4 (Homo sapiens, UniProt P56524). Briefly: HDAC enzyme inhibitory assay. The format is biochemical. Particulars: up to concentrations of 10 μM.
Another test addresses T4, HDAC isoform 7 (Homo sapiens, UniProt Q8WUI4).
T4 sequence (Q8WUI4 1-952): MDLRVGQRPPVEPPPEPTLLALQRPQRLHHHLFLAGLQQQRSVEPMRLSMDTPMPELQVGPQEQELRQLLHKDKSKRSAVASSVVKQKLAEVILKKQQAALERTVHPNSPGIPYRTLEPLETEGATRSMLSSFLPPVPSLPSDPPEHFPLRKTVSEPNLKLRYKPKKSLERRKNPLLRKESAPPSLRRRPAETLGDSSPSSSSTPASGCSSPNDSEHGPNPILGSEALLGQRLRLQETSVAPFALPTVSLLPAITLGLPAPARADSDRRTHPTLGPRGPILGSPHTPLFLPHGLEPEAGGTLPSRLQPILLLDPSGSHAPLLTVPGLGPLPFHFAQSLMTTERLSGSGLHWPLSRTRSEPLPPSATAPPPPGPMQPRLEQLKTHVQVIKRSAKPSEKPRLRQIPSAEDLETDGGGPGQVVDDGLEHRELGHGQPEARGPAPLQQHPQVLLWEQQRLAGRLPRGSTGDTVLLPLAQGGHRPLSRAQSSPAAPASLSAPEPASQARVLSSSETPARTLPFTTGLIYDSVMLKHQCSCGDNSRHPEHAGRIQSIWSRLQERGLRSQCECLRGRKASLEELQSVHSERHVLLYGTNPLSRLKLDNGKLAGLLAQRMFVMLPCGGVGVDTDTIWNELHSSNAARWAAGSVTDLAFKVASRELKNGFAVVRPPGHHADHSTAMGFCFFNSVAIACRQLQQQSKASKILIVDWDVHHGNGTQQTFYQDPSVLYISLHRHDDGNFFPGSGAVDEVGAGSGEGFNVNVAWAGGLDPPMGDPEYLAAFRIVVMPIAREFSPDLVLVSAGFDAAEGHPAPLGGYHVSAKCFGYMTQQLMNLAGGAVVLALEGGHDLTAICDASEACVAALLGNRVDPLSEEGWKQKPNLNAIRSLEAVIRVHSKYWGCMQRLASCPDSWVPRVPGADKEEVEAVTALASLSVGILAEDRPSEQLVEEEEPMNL
Kind of test: HDAC enzyme inhibitory assay. The format is biochemical. The note with it: up to concentrations of 10 μM.

A further test has as its target HDAC isoform 9 (Homo sapiens, UniProt Q9UKV0). Kind of test: HDAC enzyme inhibitory assay. The format is biochemical. Particulars: up to concentrations of 10 μM.
Another test deals with T5, HDAC isoform 11 (Homo sapiens, UniProt Q96DB2).
T5 sequence (Q96DB2 1-347): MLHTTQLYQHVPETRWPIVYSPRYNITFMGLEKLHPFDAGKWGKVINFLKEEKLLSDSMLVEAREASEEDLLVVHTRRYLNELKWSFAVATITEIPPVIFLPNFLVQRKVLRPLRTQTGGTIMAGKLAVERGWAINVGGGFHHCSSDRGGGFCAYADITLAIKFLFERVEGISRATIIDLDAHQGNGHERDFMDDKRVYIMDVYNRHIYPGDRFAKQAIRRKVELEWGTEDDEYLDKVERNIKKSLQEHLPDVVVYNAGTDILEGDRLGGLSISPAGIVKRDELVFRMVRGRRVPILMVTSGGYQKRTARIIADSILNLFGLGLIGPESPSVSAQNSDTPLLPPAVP
Kind of test: HDAC enzyme inhibitory assay. It counts as biochemical. Particulars: up to concentrations of 10 μM.

For the next test, the system named is sirtuins. Kind of test: HDAC enzyme inhibitory assay. The format is biochemical. Particulars: up to concentrations of 10 μM.

Sequence of HDAC isoform 9 (Q9UKV0 whole entry, canonical isoform): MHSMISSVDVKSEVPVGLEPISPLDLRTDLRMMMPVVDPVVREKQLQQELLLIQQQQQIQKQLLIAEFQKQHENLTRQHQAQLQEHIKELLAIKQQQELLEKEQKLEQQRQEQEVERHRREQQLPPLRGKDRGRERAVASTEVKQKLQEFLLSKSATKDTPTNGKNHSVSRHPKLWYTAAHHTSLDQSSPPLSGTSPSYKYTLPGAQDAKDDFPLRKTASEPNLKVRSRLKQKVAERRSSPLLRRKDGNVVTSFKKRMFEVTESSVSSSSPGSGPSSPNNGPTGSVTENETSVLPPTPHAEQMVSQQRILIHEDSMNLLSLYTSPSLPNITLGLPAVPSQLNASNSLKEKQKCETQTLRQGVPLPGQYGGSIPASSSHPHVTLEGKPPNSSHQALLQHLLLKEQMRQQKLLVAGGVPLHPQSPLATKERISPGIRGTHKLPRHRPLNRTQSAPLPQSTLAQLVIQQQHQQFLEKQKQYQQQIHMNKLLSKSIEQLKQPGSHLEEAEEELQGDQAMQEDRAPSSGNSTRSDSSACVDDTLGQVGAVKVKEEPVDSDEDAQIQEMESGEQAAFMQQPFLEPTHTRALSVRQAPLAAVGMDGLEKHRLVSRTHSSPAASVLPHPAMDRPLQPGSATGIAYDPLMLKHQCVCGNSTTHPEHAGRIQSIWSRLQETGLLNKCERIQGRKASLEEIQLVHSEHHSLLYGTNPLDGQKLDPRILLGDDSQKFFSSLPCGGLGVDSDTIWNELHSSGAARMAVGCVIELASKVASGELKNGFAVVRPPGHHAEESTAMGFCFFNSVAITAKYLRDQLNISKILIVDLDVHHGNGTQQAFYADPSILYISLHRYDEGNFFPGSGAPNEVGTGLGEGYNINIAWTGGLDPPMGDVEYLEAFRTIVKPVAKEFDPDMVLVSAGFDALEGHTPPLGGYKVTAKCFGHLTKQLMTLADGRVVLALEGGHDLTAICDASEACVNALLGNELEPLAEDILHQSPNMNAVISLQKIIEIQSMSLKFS
Sequence of HDAC isoform 4 (P56524 whole entry, canonical isoform): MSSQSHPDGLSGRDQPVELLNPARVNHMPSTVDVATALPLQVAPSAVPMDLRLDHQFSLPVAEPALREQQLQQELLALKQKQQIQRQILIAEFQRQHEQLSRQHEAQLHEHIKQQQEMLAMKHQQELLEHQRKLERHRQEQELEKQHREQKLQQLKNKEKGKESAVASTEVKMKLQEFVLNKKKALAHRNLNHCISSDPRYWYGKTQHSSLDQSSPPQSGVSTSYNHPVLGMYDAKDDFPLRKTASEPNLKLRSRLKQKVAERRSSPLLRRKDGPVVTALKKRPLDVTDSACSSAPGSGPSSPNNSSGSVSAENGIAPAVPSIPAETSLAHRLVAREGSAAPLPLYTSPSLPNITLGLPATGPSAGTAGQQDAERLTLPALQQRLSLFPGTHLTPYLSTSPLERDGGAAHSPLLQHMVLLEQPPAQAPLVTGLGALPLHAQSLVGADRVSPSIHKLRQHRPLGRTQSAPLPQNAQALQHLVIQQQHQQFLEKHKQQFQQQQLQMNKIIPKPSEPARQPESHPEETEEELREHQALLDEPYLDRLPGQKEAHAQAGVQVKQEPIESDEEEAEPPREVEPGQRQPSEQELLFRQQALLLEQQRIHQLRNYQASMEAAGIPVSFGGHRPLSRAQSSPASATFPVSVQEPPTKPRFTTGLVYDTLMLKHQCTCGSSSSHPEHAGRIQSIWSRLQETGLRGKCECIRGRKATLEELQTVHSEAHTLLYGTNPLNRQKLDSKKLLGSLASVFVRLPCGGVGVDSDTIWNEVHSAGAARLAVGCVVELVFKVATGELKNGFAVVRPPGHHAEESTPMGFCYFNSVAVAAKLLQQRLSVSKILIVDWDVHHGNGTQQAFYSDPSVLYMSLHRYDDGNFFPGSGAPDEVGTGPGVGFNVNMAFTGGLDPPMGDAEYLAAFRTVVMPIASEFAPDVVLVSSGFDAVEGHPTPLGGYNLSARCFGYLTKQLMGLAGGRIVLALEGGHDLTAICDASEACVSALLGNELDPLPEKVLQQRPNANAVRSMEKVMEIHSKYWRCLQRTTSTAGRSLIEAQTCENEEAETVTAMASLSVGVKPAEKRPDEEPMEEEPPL

As for `CCCCCCCC(=O)SCC/C=C/[C@@H]1CC(=O)NCc2nc(cs2)C2=N[C@@](C)(CS2)C(=O)N[C@@H](C(C)C)C(=O)O1` [compound 5, largazole], the “histone H3 (Lys9/14) hyperacetylation” value in [1] and in test [2] was “dose-dependent increase” in each case. Also, the “potency in vitro against HDAC6” value on HDAC6 is “two orders of magnitude lower potency”. Also, at HDAC8, the HDAC8 inhibition entry was “inhibited to a much lesser extent”. Also, the “HDAC10 activity in vitro” value on HDAC10 is recorded as “severely compromised”. The HDAC11 inhibition result in the test with HDAC11 is reported as “strongly inhibited”.
In the case of `CC(C)[C@@H]1NC(=O)[C@]2(C)CSC(=N2)c2csc(n2)CNC(=O)C[C@@H](/C=C/CCS)OC1=O` [compound 6, largazole thiol], the “inhibitory activity against isoform 4” value at HDAC isoform 4 was “None of the compounds tested, including largazole thiol 6, showed any inhibitory activity”. The “inhibitory activity against isoform 7” value on HDAC isoform 7 is on record as “None of the compounds tested, including largazole thiol 6, showed any inhibitory activity”. Further, the “inhibitory activity against isoform 9” value against HDAC isoform 9 was “None of the compounds tested, including largazole thiol 6, showed any inhibitory activity”. Moreover, the “inhibitory activity against isoform 11” value against HDAC isoform 11 is listed as “None of the compounds tested, including largazole thiol 6, showed any inhibitory activity”. Further, the “inhibitory activity against sirtuins” value with sirtuins is “None of the compounds tested, including largazole thiol 6, showed any inhibitory activity”.
For `CC(C)[C@@H]1NC(=O)[C@]2(C)CSC(=N2)c2csc(n2)CNC(=O)C[C@@H](/C=C/CCC(=O)NO)OC1=O` [compound 7], the “histone H3 (Lys9/14) hyperacetylation” value in test [1] and in test [2] was “dose-dependent increase” each time.
As to `CC(C)[C@@H]1NC(=O)[C@]2(C)CSC(=N2)c2csc(n2)CNC(=O)C[C@@H](/C=C/CCSCCS)OC1=O` [compound 8], the “histone H3 (Lys9/14) hyperacetylation” value in test [1] and in [2] was “dose-dependent increase” each time.
